Bioassay records as filed in PubChem BioAssay.
Most compounds without a hit are left out; they make up all but 3.7% or so of the library.
ROMK mod: modulators of human ROMK potassium channel. P48048. Tet-inducible ROMK, thallium flux fluorescence; actives lie on both sides. B-score at 10 µM. hit rate 2% among 130,000;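 active = signal ratio slope over the read window, or its plate-corrected B-score, at least 3 SD from the plate mean, either direction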;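 note: B-score of the F/F0 ratio slope over 7 to 12 s after thallium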
KCC2 mod: modulates chloride dependent transport by human KCC2; B-score of Tl+ flux slope (higher = more flux/activation; lower = inhibition) at 10 µM; AID 1456; hit rate 2.2% among 190,000; KCC2 cells, thallium flux FluoZin-2 fluorescence;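 active = thallium flux slope and its plate-corrected score both differing from the plate sample mean at a set confidence after two filtering rounds, in either direction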;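 note: slope of fluorescence scaled to starting intensity during 10 to 20 s after thallium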
Target sequence (Q9H2X9 whole entry, looked up): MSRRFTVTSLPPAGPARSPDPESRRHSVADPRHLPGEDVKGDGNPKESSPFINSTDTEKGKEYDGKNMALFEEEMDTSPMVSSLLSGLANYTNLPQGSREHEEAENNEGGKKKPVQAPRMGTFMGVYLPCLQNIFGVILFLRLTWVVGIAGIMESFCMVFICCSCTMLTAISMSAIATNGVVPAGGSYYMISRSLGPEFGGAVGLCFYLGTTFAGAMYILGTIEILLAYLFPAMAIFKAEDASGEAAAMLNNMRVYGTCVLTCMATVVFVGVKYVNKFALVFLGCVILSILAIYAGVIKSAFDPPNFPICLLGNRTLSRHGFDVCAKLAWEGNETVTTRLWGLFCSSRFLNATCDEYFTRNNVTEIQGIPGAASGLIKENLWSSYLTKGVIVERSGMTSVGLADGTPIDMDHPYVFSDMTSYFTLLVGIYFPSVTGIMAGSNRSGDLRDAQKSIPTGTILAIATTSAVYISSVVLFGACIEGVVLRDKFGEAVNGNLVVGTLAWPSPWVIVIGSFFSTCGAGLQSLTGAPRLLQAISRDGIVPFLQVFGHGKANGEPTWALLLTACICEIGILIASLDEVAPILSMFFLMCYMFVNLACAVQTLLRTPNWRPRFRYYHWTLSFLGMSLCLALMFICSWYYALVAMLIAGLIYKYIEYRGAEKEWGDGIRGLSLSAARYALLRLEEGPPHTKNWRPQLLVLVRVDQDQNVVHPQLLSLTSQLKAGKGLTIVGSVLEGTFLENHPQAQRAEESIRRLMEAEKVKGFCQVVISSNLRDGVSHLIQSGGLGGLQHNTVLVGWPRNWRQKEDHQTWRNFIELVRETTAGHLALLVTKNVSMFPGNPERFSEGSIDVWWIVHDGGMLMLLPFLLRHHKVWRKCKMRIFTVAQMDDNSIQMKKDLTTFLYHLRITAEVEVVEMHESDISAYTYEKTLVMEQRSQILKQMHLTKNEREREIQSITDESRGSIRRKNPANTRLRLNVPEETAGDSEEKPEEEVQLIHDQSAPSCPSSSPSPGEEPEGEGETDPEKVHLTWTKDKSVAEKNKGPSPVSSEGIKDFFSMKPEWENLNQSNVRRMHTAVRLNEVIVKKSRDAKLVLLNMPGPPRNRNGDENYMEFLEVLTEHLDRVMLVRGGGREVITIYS
MDM2 E3 inh: blocks human Mdm2 ubiquitin ligase activity; Q00987; cell-based MDM2 ubiquitination luciferase reporter, 2 h; 0 = plate control, 100 = twice control, blank-subtracted; signal enhancement, % at 5 µM; hit rate 0.11% among 210,000; AID 1230;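 active = signal enhancement of 30% or more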;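 note: luminescence tracks abundance of the self-degrading MDM2-luciferase fusion protein; higher signal means inhibition of MDM2 E3 ligase activity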
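Test system: stable mammalian line carrying autodegrading MDM2–luciferase fusion reporter; quantity: 2000 cells in each well; times: 4 h cell settling then 2 h compound exposure, 37 °C; detection: luminescence with SteadyLite reagent, 15 min at room temperature; evaluation: percent signal gain over controls, blank-subtracted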
PKD1 inh: inhibitors of human PKD1 kinase; hit rate 0.056% among 200,000; PKD1 kinase fluorescence polarization assay; inhibition, % (test concentration not listed); Q15139; AID 797; in the data active = inhibition above about 50%
Arbovirus inh: antivirals against arbovirus infection; AID 1251; inhibition, % at 10 µM; hit rate 0.37% among 200,000; arbovirus infection cell-based antiviral screen; in the data active = inhibition above about 30%
m-calpain inh: inhibitors of pig calpain II; purified calpain II, fluorogenic peptide substrate, 30 min; inhibition, % at 16 µM; hit rate 0.37% among 220,000;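 active = inhibition above about 50%, limit read from the data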
ROMK retest: confirmation of human ROMK potassium channel modulators. shares compounds with ROMK mod. ROMK thallium flux, fluorescence ratio; stronger effect = lower value. hit rate 54% among 3,000. normalized thallium flux (F/F0 slope) at 10 µM. AID 1917;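 active = Flux at 10 µM at least 3 SD below or above vehicle control mean in one or both replicates; inconclusive = no clear call, values can overlap the other calls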
Of the large screens only hits and unclear results are named; the others gave an inactive call (follow-up assays come after a bar, where shown).

CNC(=O)c1nnsc1S(=O)c1ccc(Cl)cc1 (stereo unspecified)	ROMK mod -8.8 | ROMK retest 0.049
CCC(C)NC(=S)N(CCc1ccccc1)Cc1cc2cc(OC)c(OC)cc2[nH]c1=O (stereo unspecified)	none
COc1cc(/C=C(\C#N)c2nc3ccccc3[nH]2)cc(Br)c1OCc1ccccc1	none (no result: ROMK mod)
Cc1nc2sc3c(c2c(=O)[nH]1)CCCCC3	none (no result: ROMK mod, PKD1 inh, Arbovirus inh)
COCC(=O)/C=C1\Sc2ccccc2N1C	none (no result: ROMK mod)
O=C(O)CCCN1C(=O)/C(=C/c2ccncc2)SC1=S	none (no result: PKD1 inh, Arbovirus inh)
O=C(N/N=C/c1ccc(-c2ccc(Br)cc2)o1)c1ccc2c(c1)OCO2	ROMK mod 2 (no result: KCC2 mod) | ROMK retest inactive
COCCNC(=O)CSC1=N/C(=C/c2ccc(Cl)c(Cl)c2)C(=O)N1c1ccccc1F	none (no result: ROMK mod) | ROMK retest inactive
CCc1sc(NS(C)(=O)=O)nc1-c1ccccc1	ROMK mod 2.8 | ROMK retest inactive
COCCn1nnnc1C(c1ccc(OC)c(OC)c1)N1CCN(c2nc3ccccc3s2)CC1 (stereo unspecified)	none (no result: KCC2 mod, MDM2 E3 inh, Arbovirus inh, m-calpain inh)
CC(C)N1CCC(N2CCN(Cc3ccc(-c4ccc(Cl)cc4)o3)CC2CCO)CC1 (stereo unspecified)	ROMK mod -3.7 | ROMK retest 0.064
O=C(O)c1ccoc1CN1CCCCC1	ROMK mod 1.7 (no result: KCC2 mod) | ROMK retest inactive
CCOC(=O)c1c(C)[nH]c(C(=O)COC(=O)c2ccc(O)cc2O)c1C	none (no result: ROMK mod, PKD1 inh, Arbovirus inh) | ROMK retest inactive
Cc1nc2ccc(C(=O)O)cc2c2c1CC(C)S2 (stereo unspecified)	none (no result: ROMK mod, KCC2 mod)
CCCNC(=O)c1ccc2snnc2c1	none
O=C(CSc1nnnn1-c1ccc(F)cc1)NC1CCCCC1	none (no result: ROMK mod)
Cc1cc2ccccn2c1C(=O)c1ccncc1	none (no result: ROMK mod)
Cc1c(/C(O)=C2\C(=O)C(=O)N(CCN(C)C)C2c2ccccc2)cnn1-c1ccccc1 (stereo unspecified)	none (no result: ROMK mod, MDM2 E3 inh, PKD1 inh, Arbovirus inh) | ROMK retest inactive
O=C1N=C2SCCN2/C1=C\c1ccc(Cl)cc1	ROMK mod -7.58 | ROMK retest 0.0466
CCCNC(=O)C/C(C)=N/NC(=O)COc1ccc(C)cc1Br	none (no result: ROMK mod)
Cc1nc(Cl)sc1C(=O)Nc1ccc(Cl)cc1	none
COc1cccc(OC)c1-c1nn(-c2ncc(C(F)(F)F)cc2Cl)c(=O)o1	none (no result: ROMK mod, MDM2 E3 inh, PKD1 inh, Arbovirus inh)
O=C(OCc1nnc(-c2ccc(Br)cc2)o1)c1cncc(Br)c1	none (no result: ROMK mod)
Cc1sc2nc(CN3CCCC3)nc(N3CCN(S(=O)(=O)c4cccs4)CC3)c2c1C	ROMK mod -2.5 (no result: KCC2 mod) | ROMK retest 0.055
CCOC(=O)c1[nH]c2ccccc2c1NC(=S)Nc1cccc(C)c1	none (no result: MDM2 E3 inh) | ROMK retest inactive
O=C(c1cc2nc(C3CC3)cc(C(F)(F)F)n2n1)N1CCCC1	ROMK mod 6.9 | ROMK retest inactive
Cc1cc(NC(=O)CSc2nc3ccccc3c(=O)n2Cc2ccccc2)no1	none (no result: KCC2 mod)
c1ccc(-n2cc(CNCCc3cscn3)c(-c3ccc4c(c3)OCO4)n2)cc1	ROMK mod -3.1 | ROMK retest 0.05
C=CCc1c(C)nc(SC)nc1Nc1ccc(C(C)=O)cc1	none
COC(=O)c1ccc2c(c1)C(C)(C)C(/C=C/c1ccc(OC)c(OC)c1OC)=[N+]2C	none (no result: ROMK mod) | ROMK retest 0.058
CC(c1ccco1)N(C(=O)CSc1ccc(Br)cc1)c1ccccn1 (stereo unspecified)	ROMK mod -4.1 | ROMK retest 0.058
COc1cc(NC(=O)CSc2nc(C)c(C)c(C)n2)cc(OC)c1	none
CC(C)C1Oc2ccccc2N(CC(=O)NCCCN2C(C)CCCC2C)C1=O (stereo unspecified)	none (no result: ROMK mod, KCC2 mod)
COC(=O)c1ccc(/C=C(\C#N)C(=O)NC(C)c2ccccc2)cc1 (stereo unspecified)	none (no result: ROMK mod) | ROMK retest 0.049
Cc1cc2cc(CNC(=O)C(C)Oc3ccccc3)ccc2n1C (stereo unspecified)	none (no result: PKD1 inh, Arbovirus inh)
COc1ccc(-n2c(C)cc(/C=C3\SC(=S)NC3=O)c2C)cc1	none (no result: ROMK mod)
CCOc1ccc(CNC(=O)c2cc3oc4ccccc4c3n2C)cc1	none
CC(C)c1cccc(C(C)C)c1NC(=O)c1ccccc1	none (no result: ROMK mod)
O=C(O)c1cc2ncc(-c3[nH]ncc3[N+](=O)[O-])cn2n1	none
CCCCOc1ccc(NC(=O)C2CC=CCC2C(=O)O)cc1 (stereo unspecified)	none (no result: KCC2 mod, MDM2 E3 inh, m-calpain inh)
O=C(CN1CCNCC1)NCCSc1ccc(Cl)cc1	ROMK mod -2 | ROMK retest 0.068
CCOC(=O)Nc1nc(-c2ccccc2)c(C(=O)c2ccc(Cl)cc2)s1	ROMK mod 3.16 | ROMK retest inactive
O=c1c2cn[nH]c2[nH]c(=S)n1-c1cccc(Cl)c1	none
CCN(CC)c1ccc(/C=C2\CCC(/C=N/NC(=O)c3ccc(=O)n(C)c3)=C2N2CCOCC2)cc1	none (no result: ROMK mod) | ROMK retest 0.053
Cc1cccc(-n2c(Cc3ccccc3)nnc2SCc2ccc([N+](=O)[O-])cc2)c1	ROMK mod -7.4 | ROMK retest 0.044
O=S(=O)(c1ccc(S(=O)(=O)N(Cc2cccs2)CC2CCCO2)cc1)N1CCCCC1 (stereo unspecified)	none (no result: KCC2 mod)
C=CCN(CC=C)S(=O)(=O)c1ccc(NC(=S)NC(=O)/C=C/c2ccc(C)cc2)cc1	ROMK mod 1.7 | ROMK retest inactive
O=C1CC(/C=C/c2ccc(Cl)cc2)=Nc2ccccc2N1	ROMK mod -3.4 | ROMK retest 0.059
CC12CS(=O)(=O)CC1SC(=S)N2Cc1ccccc1 (stereo unspecified)	none
COc1ccc(S(=O)(=O)Nc2ccc(F)c(F)c2)cc1Cl	ROMK mod -3.2 | ROMK retest 0.059
CC(C)c1ccc(-n2c(-c3ccccc3)c[n+]3c2CCc2ccccc2-3)cc1	ROMK mod -6 | ROMK retest 0.041
Cc1c(/C(O)=C2/C(=O)C(=O)N(CCN(C)C)C2c2ccc(C(C)C)cc2)cnn1-c1ccccc1 (stereo unspecified)	none (no result: ROMK mod, PKD1 inh, Arbovirus inh)
CS(=O)(=O)N1CCc2cc(C(=O)NC3CC3)ccc21	none
CCOC(=O)C(NC(C)=O)C(=O)Nc1ccc(C(C)C)cc1 (stereo unspecified)	none
CCC(CC)c1nn2c(N)c(/C=C3\C=Nc4ccccc43)c(=O)nc2s1	none (no result: ROMK mod, PKD1 inh, Arbovirus inh)
Cc1ccc(OCCCC(=O)NC(C)c2ccccc2)cc1 (stereo unspecified)	ROMK mod 3.2 (no result: KCC2 mod) | ROMK retest inactive
CN(Cc1ccccc1)Cc1nc2c(c(=O)n(C)c(=O)n2C)n1CCCc1ccccc1	ROMK mod -3.6 | ROMK retest 0.065
COc1ccc(OC)c(/C(O)=C/C(=O)C(=O)Nc2cc(C)cc(C)c2)c1	none
CCc1ccc2nc(N3C(=O)C(O)=C(C(=O)c4ccco4)C3c3cccs3)sc2c1 (stereo unspecified)	none (no result: ROMK mod, KCC2 mod)
